This is a sample that favours compounds with a hit; in the whole collection about 0.37% have one here.
FXIIa inh: blocks human coagulation factor XIIa activity. P00748. purified human FXIIa, AMC substrate fluorescence, 2 h. inhibition, % at 10 µM. 33,000 compounds, 0.2% hits; in the data active = inhibition above about 30%;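 also: 0% = enzyme with vehicle only and 100% = no enzyme blank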
FXIa inh: inhibitors of human coagulation factor XIa; P03951; purified human FXIa, fluorogenic AMC substrate cleavage; inhibition, % at 10 µM; 33,000 compounds, 0.3% hits; AID 687;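 active = inhibition above 40% in the primary screen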;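 also: 0% = enzyme without compound and 100% = blank wells lacking enzyme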
Yeast tox: Inhibitors of S. cerevisiae growth, toxicity; S. cerevisiae wild-type growth, A595 turbidity, 16 h; 30,000 compounds, 0.3% hits; growth inhibition, % at 25 µM (by protocol);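 active = mutant and wild-type yeast strains alike exhibit over 30% growth inhibition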;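 also: 0% = untreated cell controls and 100% = YPD media blanks without cells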
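Schedule: 16 h growth with compound, 30 °C. System: yeast, wild-type or eIF2Bepsilon-R284H mutant. Doses: one dose, 25 µM compound[…]. Buffer or medium: YPD. Signal: turbidity measured as absorbance at 595 nm. Read-out basis: growth inhibition (%) versus cell controls and blanks.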
* = called active by the depositor.

Screening COCCNC(=O)COC(=O)c1[nH]c(C)c(C(C)=O)c1C returned FXIIa inh 14 and FXIa inh 0.
For Cn1c(SCC(=O)NC2CCCCC2)nnc1-c1cccc(N)c1 the results were FXIIa inh -13 and FXIa inh 40*.
`CCN(CC)CCNC(=O)C(C)c1nn(C)c(=O)c2ccccc12` (stereo not given) gave FXIIa inh 1 and FXIa inh 42*.
`Cc1cccc(C)c1NC(=O)c1ccc(-n2cnnn2)cc1` gave Yeast tox -11.
Screening O=C(Oc1cccc(Br)c1)c1cccnc1 returned Yeast tox 16.
`CC(O)CNC(=O)c1ccc(-c2nn(C)c(=O)c3ccccc23)cc1` (stereo not given) gave FXIIa inh 5 and FXIa inh -2.
For O=C(Nc1nnc(CC(=O)N2CCCC2)s1)c1cnccn1 the results were Yeast tox 2.
`CCCc1c(O)nc(SCCN(CC)CC)n(C(=O)c2ccccc2)c1=O` gave Yeast tox 1.
For CCOC(=O)N1CCN(C(=O)CC(C(=O)N2CCc3ccccc32)n2ccnc2)CC1 (stereo not given) the results were Yeast tox 13.
For Cc1cc(/C=N/n2cnnc2)c(C)n1-c1ccc(OCc2ccc(Cl)cc2Cl)cc1 the results were FXIIa inh 3, FXIa inh -7 and Yeast tox 62*.
For CC1CCN(C(=O)CSc2nnc(-c3cc4ccccc4cc3O)n2Cc2ccco2)CC1 the results were FXIIa inh 0, FXIa inh 0 and Yeast tox -3.
CNC(=O)COC(=O)c1[nH]c(C)c(C(C)=O)c1C was read as FXIIa inh 6 and FXIa inh 46*.
Cc1ccc(N(C(=O)c2ccccn2)C2(C(=O)NC3CCCC3)CCCCC2)cc1 was read as FXIIa inh 6 and FXIa inh 42*.
For Cc1ccc(OCc2nnc(SCC(=O)NC3CCCCC3)n2C)cc1 the results were FXIIa inh 19 and FXIa inh -8.
For CC1CCN(C(=O)C2(NC(=O)Nc3cccc(F)c3)CCCCC2)CC1 the results were FXIIa inh 5 and FXIa inh 4.
Screening O=C(Oc1ccc2c(=O)c(Cl)coc2c1)c1cccnc1 returned FXIIa inh 29 and FXIa inh 59*.
`Cc1cccc(N2CCN(CC(=O)Nc3ccc(-n4cnnn4)cc3)CC2)c1C` gave FXIIa inh 4, FXIa inh 41* and Yeast tox 2.
Screening CCOC(=O)c1cc(NC(=O)c2c(C)noc2C)cc(C(=O)OCC)c1 returned FXIIa inh -1 and FXIa inh -3.
For O=C(c1ccccn1)N(Cc1ccco1)C1(C(=O)NC2CCCC2)CCCCC1 the results were FXIIa inh -13, FXIa inh 24 and Yeast tox 7.
`COC(=O)C(CC(=O)c1ccc(Br)cc1)n1ccnc1` (stereo not given) gave FXIIa inh 4, FXIa inh 6 and Yeast tox 33*.
`C=CCSc1nnc(NC(=O)c2cccc(S(=O)(=O)N3CCOCC3)c2)s1` gave FXIIa inh 7, FXIa inh -7 and Yeast tox -9.
O=C1NC(=S)N/C1=C/c1cc([N+](=O)[O-])ccc1O was read as FXIIa inh 6, FXIa inh -7 and Yeast tox 18.

Screens as filed in PubChem.
